Source: PubChem
S1P3 antagonist: S1P3 (human) receptor antagonism; actives 0.27% (n = 170,000); Q99500; inhibition, % at 4.98 µM; CHO S1P3 NFAT-BLA reporter, FRET fluorescence, antagonist mode;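 active = inhibition above the plate cutoff, the mean inhibition of test wells on that plate plus 3 SD, cut at about 28% in these data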;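 note: cells challenged with S1P at its EC80 of 0.8 µM; blue over green emission ratio from cleaved BLA substrate after 4 h stimulation; 0% = S1P-stimulated wells and 100% = unstimulated DMSO-only wells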
S1P4 antagonist: blocks the human S1P4 receptor. O95977. S1P4-expressing cells, antagonist mode, reporter read-out. inhibition, % at 4.98 µM. actives 0.26% (n = 220,000); in the data active = inhibition above about 29%;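 note: 0% = wells stimulated with agonist and 100% = vehicle wells without agonist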
Target sequence (O95977 whole entry, looked up): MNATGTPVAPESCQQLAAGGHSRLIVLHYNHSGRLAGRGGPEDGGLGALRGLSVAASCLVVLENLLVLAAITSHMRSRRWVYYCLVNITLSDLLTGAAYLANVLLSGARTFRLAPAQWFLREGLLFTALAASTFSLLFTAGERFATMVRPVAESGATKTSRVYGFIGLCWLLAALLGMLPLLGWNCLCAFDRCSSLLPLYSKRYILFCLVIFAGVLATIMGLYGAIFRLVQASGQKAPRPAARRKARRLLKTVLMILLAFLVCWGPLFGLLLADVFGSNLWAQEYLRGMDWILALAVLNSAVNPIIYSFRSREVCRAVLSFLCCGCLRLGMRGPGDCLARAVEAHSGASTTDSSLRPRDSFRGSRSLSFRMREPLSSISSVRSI
MDM2 E3 inh: Mdm2 E3 ligase (human) inhibition; signal enhancement, % at 5 µM; actives 0.11% (n = 210,000); cell-based MDM2 ubiquitination luciferase reporter, 2 h; 0 = plate control, 100 = twice control, blank-subtracted;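 active = signal enhancement of 30% or more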;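 note: luminescence tracks abundance of the self-degrading MDM2-luciferase fusion protein; higher signal means inhibition of MDM2 E3 ligase activity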
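Assay system: mammalian cells stably expressing self-ubiquitinating, self-degrading MDM2 E3–luciferase fusion. Quantity: 2000 cells in each well. Medium: DMEM culture medium. Compound dosing: single-point 5 µM. Timing: cell settling 4 h, compound treatment 2 h, both 37 °C. Technique: luciferase luminescence. Read-out basis: percent signal gain over controls, blank-subtracted. Benchmarks: plate controls and plate blanks.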
Lmaj promast: inhibitors of Leishmania major promastigote growth; Leishmania major promastigotes, resazurin fluorescence viability; inhibition, % at 10 µM; actives 9% (n = 200,000); AID 1063; in the data active = inhibition above about 50%;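 note: promastigotes grown with compound for 44 hours at 28 °C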
S1P4 agonist: human S1P4 receptor agonism; O95977; activation, % at 4.98 µM; S1P4-expressing cell line, agonist reporter assay; actives 0.35% (n = 220,000); in the data active = activation above about 11%;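 note: 0% = DMSO vehicle and 100% = reference agonist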
The depositor's hits bear a star; . = no result given. This is one part of a sample in which hits are shown more often than they occur.

SMILES	S1P3 antagonist	S1P4 antagonist	MDM2 E3 inh	Lmaj promast	S1P4 agonist
O=C(CSc1nnc(-c2ccc(Br)o2)n1Cc1ccccc1)c1ccccc1F	57.6*	-0.4	-20.4	15.8	-1.4
COc1ccc(NC(=O)c2ccc([N+](=O)[O-])cc2[N+](=O)[O-])c(OC)c1	4.0	9.1	3.0	6.3	-1.5
CCn1c(C)nc2cc(C(=O)N/N=C/c3ccc(O)c(O)c3O)ccc21	-13.3	-6.8	-6.4	-10.8	0.6
CC(C)Oc1ccc(Cc2cnc(=S)[nH]c2N)cc1	-12.3	2.8	-12.7	-7.5	1.1
OC(CN1CCN(c2ccccn2)CC1)Cn1c2ccccc2c2ccccc21 (stereo unspecified)	-15.3	-15.7	-28.3	99.7*	-2.0
O=C(Oc1ccc(/C=N/Nc2nc(N3CCCCC3)nc(N3CCCCC3)n2)cc1)c1ccco1	3.4	-1.2	-6.9	48.5	1.4
Cc1ccc(-c2nnc(Nc3ccc4c(c3)OCO4)c3ccccc23)cc1S(=O)(=O)NC(C)C	-22.2	-8.1	.	91.4*	1.0
Cc1sc(NC(=O)c2ccccc2)c(C(c2ccc(Cl)cc2)N2CCN(CCO)CC2)c1C (stereo unspecified)	-7.8	-10.5	-2.0	94.9*	0.2
O=C1N(Cc2cccc(Cl)c2)C[C@@H]2C[C@@H](c3c[nH]c4ccccc34)N3CCC[C@@]123	12.0	-10.8	-10.2	4.4	0.1
O=C(c1cc(C2CC2)nc2ccccc12)N1N=C(C(F)F)CC1(O)C(F)F (stereo unspecified)	.	3.4	3.4	14.3	-1.6
C/C(=N/NC(=O)c1cc2ccccc2cc1O)C1C(=O)c2ccccc2C1=O	.	-5.6	-1.6	81.2*	-0.8
O=c1c2ccccc2nc2n1C(CSCc1ccc(Cl)cc1)CS2 (stereo unspecified)	.	-6.7	-5.8	59.5*	0.0
CCOc1ccccc1C1C(C#N)=C(SCC(=O)OC)NC(=O)C1C(=O)OC (stereo unspecified)	0.2	-20.1	-19.2	-6.7	-1.4
CCC(C)c1ccc(NC(=S)NCc2cccs2)cc1 (stereo unspecified)	.	-5.9	-6.6	67.2*	0.6
Cc1cccc(N=C2NC(=O)/C(=C3/C(=O)N(C)c4ccccc43)S2)c1C	16.6	4.5	-16.1	68.0*	-1.0
Cc1cccc2cc3c(N)c(C#N)sc3nc12	12.3	11.6	-2.7	-2.9	-1.6
CC(=O)N1c2ccccc2N(Cc2ccc(C)cc2C)C(=O)C1(C)C	-5.7	.	-7.1	93.7*	.
C=CCn1c2ccccc2c2nnc(SCc3ccc4nonc4c3)nc21	8.0	-12.4	-2.4	3.4	2.5
c1ccc2c(c1)CCN2CCN1CCc2ccccc21	5.8	-9.1	-15.7	-7.4	-0.5
COc1ccc(C(=O)CSc2nnc(CN3CCCC3)n2-c2ccc(F)cc2)c(OC)c1	-22.7	-9.6	-6.9	80.2*	-0.1
Cc1ccc(C(C(=O)NC2CCCCC2)N(C(=O)Cc2c[nH]c3ccccc23)c2ccccc2)o1 (stereo unspecified)	.	-4.7	-2.5	18.0	1.2
O=C(c1ccccc1)C(C(=O)N1CCc2ccccc2C1)n1ccccc1=O (stereo unspecified)	-1.4	-17.5	-13.5	72.8*	1.1
CCC1CCCCN1C(=O)CSc1nnc(-c2cccs2)o1 (stereo unspecified)	-4.5	-25.9	-7.6	-5.2	-0.8
CC1Cc2ccccc2N1C(=S)NC(=O)C1(C)CC1(Cl)Cl (stereo unspecified)	-9.8	-12.7	-13.9	-3.5	2.2
COc1ccc(Cl)cc1-n1c(C)ccc1C	4.2	-8.8	3.2	-6.8	0.4
SMILES	S1P3 antagonist	S1P4 antagonist	MDM2 E3 inh	Lmaj promast	S1P4 agonist
N#CC1=C2SCC(O)(c3ccccc3)N2C(=O)CC1c1ccccc1 (stereo unspecified)	.	-14.4	-12.1	92.0*	-1.1
COc1ccc(CC(=O)N2CCN=C2SCc2cccc([N+](=O)[O-])c2)cc1	2.1	8.2	-5.3	14.8	3.5
CCNS(=O)(=O)c1ccc(CCC(=O)NCc2ccc(C)cc2)cc1	0.5	-1.8	-4.5	0.6	0.2
OCCC1CN(CCCn2cccn2)CCN1Cc1ccccc1 (stereo unspecified)	-2.3	1.4	-15.8	-3.9	-0.7
COc1ccc(CC2(CO)CCN(Cc3cccnc3)CC2)cc1	6.3	-5.9	-8.7	89.3*	-1.9
C/C(=N\NC(=O)CCn1nnc2ccccc21)c1ccco1	-12.3	2.0	0.1	.	0.1
Cn1c(CNc2ccccc2)nc2ccccc21	-12.1	-5.8	-2.9	8.8	1.9
O=C(Nc1ncccc1Cl)c1cccc(F)c1	.	1.9	-13.7	-6.6	-1.1
O=C(COc1ccc(Br)cc1CNC1CCCC1)Nc1ccccc1	11.1	3.5	-28.5	53.1*	1.2
CCCNC(=O)CSc1nnc(-c2ccccc2Br)n1-c1cccc(C(F)(F)F)c1	-9.7	0.4	-9.4	79.4*	-1.3
COc1cc(/C=C/C(=O)OCC(=O)NCC2CCCO2)ccc1OCC#N (stereo unspecified)	-3.0	-4.0	-88.4	-5.6	-3.0
Cc1ccccc1Nc1nc(N)nc(CSCC(=O)Nc2cccc(Br)c2)n1	5.7	-8.0	-3.7	81.2*	0.2
OCCNc1nc2ccccc2nc1NCCO	2.5	2.6	-18.2	.	1.5
O=[N+]([O-])c1cc(S(=O)(=O)c2ccc(N3CCCCC3)c([N+](=O)[O-])c2)ccc1N1CCCCC1	-6.6	-16.1	-3.6	95.2*	-0.3
Cc1ccc(OCCCNC2CCCC2)cc1	7.8	-19.0	-14.9	8.2	2.8
CCN(CC)S(=O)(=O)c1ccc(N2CCN(c3cccc(OC)c3)CC2)c([N+](=O)[O-])c1	-1.9	-4.3	-2.6	100.1*	3.1
CCOc1cccc(/C=N/NC(=S)Nc2ccccc2[N+](=O)[O-])c1O	-19.1	-5.2	-52.2	94.9*	-0.9
O=C(Nc1cccc2ccccc12)c1ccccc1	-5.9	7.0	-19.2	.	-0.2
COc1cccc(/C=N/NC(=O)c2ccc(N(C)S(=O)(=O)c3ccccc3)cc2)c1OC	21.4	4.9	0.6	34.0	0.3
COc1ccc(OCCCNCCc2ccccc2)cc1	6.2	-12.1	-13.8	-10.5	-0.5
O=C1CC(SC(=Nc2ccccc2)Nc2ccccc2)C(=O)N1c1cccc(Cl)c1 (stereo unspecified)	.	-10.7	-16.3	61.0*	-2.5
N/C(=N\c1nc2c(c(=O)[nH]1)CCCC2)Nc1ccccc1	11.8	-19.1	-3.4	7.4	0.8
Cc1ccc(OCC(=O)NNC(=O)c2ccoc2C)c(Br)c1	-11.7	-62.4	7.5	72.3*	-0.2
Cc1ccc(C2NC(=O)Cc3ccccc32)cc1 (stereo unspecified)	.	-13.1	-0.3	-4.5	-1.8
CCCCCCOc1ccc(/C(C)=N/NC2=NCCN2)cc1[N+](=O)[O-]	-6.1	-3.6	-11.8	100.3*	-1.1
Cc1nn(-c2cc(N3CCCCC3)ccc2N)c(=O)c2ccccc12	-17.0	-7.9	-4.1	-4.4	1.4
CCC(=O)NC(c1ccccc1Cl)c1c(O)ccc2ccccc12 (stereo unspecified)	-2.4	-1.2	-4.7	22.5	2.1
CCOC(=O)C1CCN(CC(O)COc2ccc(C(C)(C)C)cc2)CC1 (stereo unspecified)	-18.9	-18.7	-0.3	92.0*	1.2
O=C(NCCc1cn2ccccc2n1)c1cc(COc2c(F)cccc2F)on1	11.5	-7.6	-15.8	51.6*	-0.2
COc1ccc(C(=O)N2CCN(C3CCC(c4ccccc4)CC3)CC2)cc1OC (stereo unspecified)	11.5	-19.8	-22.6	88.5*	-0.2
